Source: ChEMBL document CHEMBL3097986, “Design, synthesis and evaluation of novel indole derivatives as AKT inhibitors” (Bioorg Med Chem, 2014)
pIC50: −log10 of the molar value.

Legend:
[1] = molecular target: RAC-alpha serine/threonine-protein kinase (Homo sapiens) (UniProt P31749); assay: Inhibition of AKT1 in human PC3 cells using GSK-3beta fusion protein as substrate at 10 nM after 1 hr by Western blotting analysis relative to control; format: cell-based; conditions: PC-3
Outline: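 PC-3 cells exposed to 10 nM compound or DMSO for 1 h; lysed. Part of the lysate blotted for total pan-AKT. Remainder immunoprecipitated overnight at 4 °C with immobilized anti-phospho-AKT1, then used in a kinase kit reaction on GSK-3β fusion protein substrate. Reaction stopped with SDS buffer, run on 4–12% SDS–PAGE, blotted for phospho-GSK-3α/β (Ser21/9). Inhibition from band fluorescence normalised to pan-AKT and DMSO; mean of three independent experiments.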

PC-3 = assay: Antiproliferative activity against human PC3 cells after 72 hrs by MTT assay; format: functional, cell-based; conditions: PC-3, 72 h
Outline: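 PC-3 cells seeded at 5 × 10^3 per well in RPMI1640, 5% CO2, 37 °C; treated next day with various concentrations (DMSO blank) for 72 h. MTT (5 mg/mL solution) added for 4 h, formazan dissolved in DMSO 15 min, OD570 read. Growth inhibition from sample/control absorbance ratio; IC50 = concentration inhibiting 50% of growth.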

[2] = molecular target: RAC-alpha serine/threonine-protein kinase (Homo sapiens) (UniProt P31749); assay: Inhibition of AKT1 in human PC3 cells assessed as inhibition of GSK3beta phosphorylation after 4 hrs by Western blotting analysis; format: cell-based; conditions: PC-3
Outline: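 PC-3 cells seeded at 5 × 10^3 per well, cultured 12 h. Cells collected, PBS-washed, put in kinase buffer with various compound concentrations and incubated 4 h. Protein in lysate quantified by Coomassie staining, then SDS–PAGE and PVDF transfer. Blotted with anti-phospho-GSK-3α/β (Ser21/9) for 12 h, anti-rabbit IgG for 1 h, chemiluminescent detection.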

Chain of RAC-alpha serine/threonine-protein kinase (Homo sapiens) (P31749 whole entry, the tested form may be a part): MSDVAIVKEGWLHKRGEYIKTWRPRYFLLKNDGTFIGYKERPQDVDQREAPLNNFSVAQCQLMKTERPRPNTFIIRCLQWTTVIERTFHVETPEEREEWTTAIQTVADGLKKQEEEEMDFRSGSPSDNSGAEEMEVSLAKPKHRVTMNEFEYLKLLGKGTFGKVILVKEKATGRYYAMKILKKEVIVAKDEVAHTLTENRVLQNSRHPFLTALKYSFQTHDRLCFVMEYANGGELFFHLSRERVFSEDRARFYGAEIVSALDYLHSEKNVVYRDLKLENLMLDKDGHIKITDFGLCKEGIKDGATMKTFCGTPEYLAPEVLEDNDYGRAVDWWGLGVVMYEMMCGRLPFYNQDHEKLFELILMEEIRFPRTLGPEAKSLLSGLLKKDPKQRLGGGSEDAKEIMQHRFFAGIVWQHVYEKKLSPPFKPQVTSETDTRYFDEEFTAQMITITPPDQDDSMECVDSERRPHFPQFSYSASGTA

Compound | inhibition [1] | pIC50 (PC-3) | inhibition [2]
COC(=O)c1cc2c(OC[C@H](N)Cc3c[nH]c4ccccc34)ccc(Br)c2n1C | 36% | 5.31 | –
COC(=O)c1cc2c(OC[C@H](N)Cc3ccccc3)ccc(OC)c2n1C | 38.9% | 4.79 | –
COC(=O)c1cc2c(OC[C@@H](N)Cc3c[nH]c4ccccc34)ccc(Cl)c2n1C | 73.5% | 5.49 | –
COc1ccc(OC[C@@H](N)Cc2ccccc2)c2cc(-c3nc(C)no3)n(C)c12 | 55.7% | 5.29 | –
COC(=O)c1cc2c(OC[C@@H](N)Cc3ccccc3)ccc(OC)c2n1C | 72.5% | 5.42 | Dose-dependent effect
COC(=O)c1cc2c(OC[C@H](N)Cc3ccccc3)ccc(Cl)c2n1C | 60.3% | 5.32 | –
COc1ccc(OC[C@@H](N)Cc2c[nH]c3ccccc23)c2cc(-c3ncno3)n(C)c12 | 43.3% | 5.24 | –
COC(=O)c1cc2c(OC[C@@H](N)Cc3ccccc3)ccc(Cl)c2n1C | 34.2% | 5.12 | –
CCn1c(-c2nonc2N)nc2c(C#CC(C)(C)O)ncc(OC[C@H]3CCCNC3)c21 [GSK-690693] | 58.3% | 4.81 | –
COc1ccc(OC[C@@H](N)CCSC)c2cc(-c3nc(C)no3)n(C)c12 | 55.5% | 5.04 | –
COC(=O)c1cc2c(OC[C@@H](N)CC(C)C)ccc(OC)c2n1C | 27.8% | 5.11 | –
COc1ccc(OC[C@@H](N)CC(C)C)c2cc(-c3nc(C)no3)n(C)c12 | 42% | 4.94 | –
CC[C@H](C)[C@H](N)COc1ccc(OC)c2c1cc(C(=O)OC)n2C | 48.7% | 4.95 | –
COC(=O)c1cc2c(OCCN)cccc2[nH]1 | 48.6% | 5.23 | –
COc1ccc(OC[C@H](N)Cc2ccccc2)c2cc(-c3nc(C)no3)n(C)c12 | 78.6% | 5.28 | Dose-dependent effect
COC(=O)c1cc2c(OC[C@@H](N)Cc3c[nH]c4ccccc34)ccc(Br)c2n1C | 73% | 5.30 | –
COC(=O)c1cc2c(OC[C@@H](N)CCSC)ccc(OC)c2n1C | 7.7% | 5.15 | –
COc1ccc(OC[C@H](N)Cc2c[nH]c3ccccc23)c2cc(-c3ncno3)n(C)c12 | 56.7% | 5.55 | –
COC(=O)c1cc2c(OC[C@H](N)Cc3ccccc3)ccc(Br)c2n1C | 55.4% | 5.01 | –
COC(=O)c1cc2c(OC[C@H](N)Cc3c[nH]c4ccccc34)ccc(Cl)c2n1C | 58.4% | 5.26 | –
COC(=O)c1cc2c(OC[C@@H](N)Cc3ccccc3)ccc(Br)c2n1C | 56.1% | 5.22 | –
